In ChEMBL document CHEMBL1134537, “Potent dibasic GPIIb/IIIa antagonists with reduced prolongation of bleeding time: synthesis and pharmacological evaluation of 2-oxopiperazine derivatives” (J Med Chem, 2001):

What was measured:
Format in all cases: functional
Cavia porcellus [1] = organism: Cavia porcellus; test: In vitro inhibition of ADP induced aggregation in guinea pig platelets
Outline: (§1)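 Guinea pig blood was taken by aortic puncture under pentobarbital into 3.15% citrate (1:10). PRP was adjusted to 4 × 10^5 platelets/μL and prewarmed 2 min at 37 °C with compound, stirred. Aggregation was induced with ADP (0.8–1 μM) and read as the change in light transmittance. IC50 with 95% CI.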

Cavia porcellus [2] = organism: Cavia porcellus; test: Ex vivo inhibition of ADP induced aggregation in guinea pig platelets
Outline: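 Male guinea pigs (250–400 g) were given a continuous iv infusion in 0.9% saline, with vehicle for controls. At 90 min, citrated blood was drawn from the abdominal aorta under anesthesia and PRP was prepared. Aggregation was induced with submaximal ADP and read by light transmittance. ID50 in μg/kg/min with 95% CI, n = 2–5.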

Cavia porcellus [3] = test: Effect on bleeding time when a dose of 9.0 ug/kg/min was administered to guinea pig
Outline: (§2)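 Male guinea pigs (250–400 g) received continuous iv infusion of compound in 0.9% saline, with vehicle for controls. Template BT was taken 90 min after infusion start under pentobarbital (25 mg/kg ip), with hind limb shaved the day before and a pressure cuff proximal to the site. Each animal's value is the mean of two cuts; mean ± SE, n = 3. The cut-off is 900 s.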

[4] = Dose ratio for dose causing prolongation of bleeding time to 3 times the basel value vs ID50 value of ex-vivo ADP-induced platelet aggregation.
Outline: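 Template bleeding time and ex vivo ADP aggregation measured in male guinea pigs 90 min after starting continuous iv infusion in 0.9% saline. BT(×3) is the dose prolonging BT to 3 times basal. The ratio is BT(×3) dose divided by the ex vivo ID50 dose.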

Homo sapiens [5] = organism: Homo sapiens; test: In vitro effect on PAF induced human platelet aggregation
Outline: (§3)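 Human citrated (3.8%) PRP adjusted to 3 × 10^5 platelets/μL was stirred and prewarmed 2 min at 37 °C with compound. Submaximal agonist was added (PAF, TRAP or collagen) and aggregation recorded as the change in light transmittance.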

Homo sapiens [6] = organism: Homo sapiens; test: In vitro effect on ADP induced human platelet aggregation
Outline: (§4)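 Human blood was collected into 3.8% citrate (1:10). PRP was adjusted to 3 × 10^5 platelets/μL and preincubated 2 min at 37 °C with compound, stirred at 1000 rpm. ADP (1–10 μM) was then added and light-transmittance aggregometry recorded. IC50 with 95% CI, n = 4.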

[7] = In vitro effect on ADP induced platelet aggregation in monkey platelet rich plasma; details: Cercopithecidae
Outline: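 Monkey blood was drawn into 3.8% citrate (1:10). PRP at 3 × 10^5 platelets/μL was warmed 2 min at 37 °C with compound under stirring. Aggregation was triggered by ADP (30–40 μM) and measured by light transmittance. IC50 with 95% CI, n = 4.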

Cavia porcellus [8] = organism: Cavia porcellus; test: In vitro effect on ADP induced platelet aggregation in guinea pig platelet rich plasma; outline: as §1
Homo sapiens [9] = organism: Homo sapiens; test: In vitro effect on TRAP induced human platelet aggregation; outline: as §3
Homo sapiens [10] = organism: Homo sapiens; test: In vitro effect on ADP induced platelet aggregation in human platelet rich plasma; outline: as §4
Homo sapiens [11] = organism: Homo sapiens; test: In vitro effect on collagen induced human platelet aggregation; outline: as §3
Cavia porcellus [12] = test: Effect on bleeding time when a dose of 10 ug/kg/min was administered to guinea pig; outline: as §2
Cavia porcellus [13] = test: Effect on bleeding time when a dose of 6.0 ug/kg/min was administered to guinea pig; outline: as §2
Cavia porcellus [14] = test: Effect on bleeding time when a dose of 4.0 ug/kg/min was administered to guinea pig; outline: as §2
Cavia porcellus [15] = test: Effect on bleeding time when a dose of 8.0 ug/kg/min was administered to guinea pig; outline: as §2
Cavia porcellus [16] = test: Effect on bleeding time when a dose of 6.5 ug/kg/min was administered to guinea pig; outline: as §2
Cavia porcellus [17] = test: Effect on bleeding time when a dose of 2.2 ug/kg/min was administered to guinea pig; outline: as §2
Cavia porcellus [18] = test: Effect on bleeding time when a dose of 4 ug/kg/min was administered to guinea pig; outline: as §2
Cavia porcellus [19] = test: Effect on bleeding time when a dose of 1.4 ug/kg/min was administered to guinea pig; outline: as §2
Cavia porcellus [20] = test: Effect on bleeding time when a dose of 0.9 ug/kg/min was administered to guinea pig; outline: as §2
Cavia porcellus [21] = test: Effect on bleeding time when a dose of 2.5 ug/kg/min was administered to guinea pig; outline: as §2
Cavia porcellus [22] = test: Effect on bleeding time when a dose of 2 ug/kg/min was administered to guinea pig; outline: as §2
Cavia porcellus [23] = test: Effect on bleeding time when a dose of 5 ug/kg/min was administered to guinea pig; outline: as §2
Cavia porcellus [24] = test: Effect on bleeding time when a dose of 5.0 ug/kg/min was administered to guinea pig; outline: as §2
Cavia porcellus [25] = test: Effect on bleeding time when a dose of 0.2 ug/kg/min was administered to guinea pig; outline: as §2
Cavia porcellus [26] = test: Effect on bleeding time when a dose of 3.0 ug/kg/min was administered to guinea pig; outline: as §2

| SMILES | IC50 (Cavia porcellus [1]) | ID50 (Cavia porcellus [2]) | Dissociation ratio [4] | further results |
| --- | --- | --- | --- | --- |
| N=C(N)Nc1ccc(C(=O)NCC[C@H]2C(=O)N(CC(=O)O)CCN2C(=O)CNC(=O)c2ccc(NC(=N)N)cc2)cc1 | 97 nM | 0.88 µg/min/kg | <10 | BT (Cavia porcellus [3]): 800 |
| COC(=O)C[C@H]1C(=O)N(CC(=O)O)CCN1C(=O)CNC(=O)c1ccc(C(=N)N)cc1 | – | – | – | IC50 (Homo sapiens [5]): 29 nM; IC50 (Homo sapiens [6]): 31 nM; IC50 [7]: 46 nM; IC50 (Cavia porcellus [8]): 43 nM; IC50 (Homo sapiens [9]): 32 nM; IC50 (Homo sapiens [10]): 31 nM; IC50 (Homo sapiens [11]): 31 nM |
| N=C(N)c1ccc(C(=O)NCC(=O)N2CCN(CC(=O)O)C(=O)[C@@H]2CCCNC(=O)CCCCCN)cc1 | 160 nM | 0.86 µg/min/kg | <12 | BT (Cavia porcellus [12]): 780 |
| N=C(N)Nc1ccc(C(=O)NCCC[C@H]2C(=O)N(CC(=O)O)CCN2C(=O)CNC(=O)c2ccc(NC(=N)N)cc2)cc1 | 51 nM | 0.18 µg/min/kg | >33 | IC50 (Homo sapiens [5]): 30 nM; IC50 (Homo sapiens [6]): 31 nM; IC50 [7]: 79 nM; BT (Cavia porcellus [13]): 510; IC50 (Cavia porcellus [8]): 51 nM; IC50 (Homo sapiens [9]): 91 nM; IC50 (Homo sapiens [10]): 31 nM; IC50 (Homo sapiens [11]): 59 nM |
| N=C(N)c1ccc(C(=O)NCC(=O)N2CCN(CC(=O)O)C(=O)[C@@H]2CNC(=O)c2ccc(C(=N)N)cc2)cc1 | 120 nM | 0.72 µg/min/kg | <6 | BT (Cavia porcellus [14]): >900 |
| N=C(N)c1ccc(C(=O)NCC[C@H]2C(=O)N(CC(=O)O)CCN2C(=O)CNC(=O)c2ccc(C(=N)N)cc2)cc1 | 190 nM | 0.91 µg/min/kg | <9 | BT (Cavia porcellus [15]): 800 |
| N=C(N)Nc1ccc(C(=O)NC[C@H]2C(=O)N(CC(=O)O)CCN2C(=O)CNC(=O)c2ccc(C(=N)N)cc2)cc1 | 85 nM | 0.66 µg/min/kg | 10 | BT (Cavia porcellus [16]): 660 |
| N=C(N)Nc1ccc(C(=O)NCC(=O)N2CCN(CC(=O)O)C(=O)[C@@H]2CNC(=O)c2ccc(NC(=N)N)cc2)cc1 | 140 nM | 1 µg/min/kg | <10 | BT (Cavia porcellus [12]): 720 |
| N=C(N)c1ccc(C(=O)NCCC[C@H]2C(=O)N(CC(=O)O)CCN2C(=O)CNC(=O)c2ccc(C(=N)N)cc2)cc1 | 37 nM | 0.19 µg/min/kg | 12 | BT (Cavia porcellus [17]): 660 |
| N=C(N)Cc1ccc(C(=O)NC[C@H]2C(=O)N(CC(=O)O)CCN2C(=O)CNC(=O)c2ccc(C(=N)N)cc2)cc1 | 57 nM | 0.42 µg/min/kg | <10 | BT (Cavia porcellus [18]): 760 |
| N=C(N)NCCCC(=O)NCCC[C@H]1C(=O)N(CC(=O)O)CCN1C(=O)CNC(=O)c1ccc(C(=N)N)cc1 | 88 nM | 0.47 µg/min/kg | 21 | BT (Cavia porcellus [12]): 620 |
| N=C(N)Nc1ccc(C(=O)NCCC[C@H]2C(=O)N(CC(=O)O)CCN2C(=O)CNC(=O)c2ccc(C(=N)N)cc2)cc1 | 19 nM | 0.087 µg/min/kg | 16 | BT (Cavia porcellus [19]): >900; BT (Cavia porcellus [20]): 490 |
| N=C(N)Nc1ccc(C(=O)NCC[C@H]2C(=O)N(CC(=O)O)CCN2C(=O)CNC(=O)c2ccc(C(=N)N)cc2)cc1 | 37 nM | 0.12 µg/min/kg | 21 | BT (Cavia porcellus [21]): 820; BT (Cavia porcellus [22]): 410 |
| COc1ccc(C[C@H](NC(=O)c2ccc(C(=N)N)cc2)C(=O)N2CCN(CC(=O)O)C(=O)[C@@H]2CCCNC(=O)c2ccc(C(=N)N)cc2)cc1 | 23 nM | 0.021 µg/min/kg | 10 | – |
| N=C(N)c1ccc(C(=O)NCC(=O)N2CCN(CC(=O)O)C(=O)[C@@H]2CCCNC(=O)CCCCN)cc1 | 210 nM | 0.94 µg/min/kg | >5 | BT (Cavia porcellus [23]): 490 |
| N=C(N)Cc1ccc(C(=O)NCCC[C@H]2C(=O)N(CC(=O)O)CCN2C(=O)CNC(=O)c2ccc(C(=N)N)cc2)cc1 | 67 nM | 0.41 µg/min/kg | 10 | BT (Cavia porcellus [14]): 620 |
| N=C(N)c1ccc(C(=O)NCCCC[C@H]2C(=O)N(CC(=O)O)CCN2C(=O)CNC(=O)c2ccc(C(=N)N)cc2)cc1 | 150 nM | 0.79 µg/min/kg | 6 | BT (Cavia porcellus [24]): 620 |
| COc1ccc(C[C@H](NC(=O)c2ccc(C(=N)N)cc2)C(=O)N2CCN(CC(=O)O)C(=O)[C@@H]2CCCCNC(=O)c2ccc(C(=N)N)cc2)cc1 | 12 nM | 0.041 µg/min/kg | <5 | BT (Cavia porcellus [25]): >900 |
| N=C(N)c1ccc(C(=O)NCC(=O)N2CCN(CC(=O)O)C(=O)[C@@H]2CCCNC(=O)c2ccc(CCN)cc2)cc1 | 81 nM | 0.56 µg/min/kg | 11 | BT (Cavia porcellus [13]): 860; BT (Cavia porcellus [26]): 270 |
